Test results as given in ChEMBL document CHEMBL4152306, “Synthesis and biological evaluation of new coumarins bearing 2,4-diaminothiazole-5-carbonyl moiety” (Eur J Med Chem, 2018).
Values after ≈ are worked out from the molar mass of the structure shown.

What was measured:
MCF7 [1] = assay: Cell cycle arrest in human MCF7 cells assessed as accumulation at G1 phase at 11.2 ug/ml after 48 hrs by propidium iodide staining based flow cytometry (reference value: 68.58%); format: functional
MCF7 [2] = assay: Induction of apoptosis in human MCF7 cells assessed as late apoptotic cells at 7.5 ug/ml after 48 hrs by Annexin-V-FITC/propidium iodide staining based flow cytometry (reference value: 15.6%); format: functional
Procedure, shortened: (§1)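 MCF-7 cells seeded in 6-well plates, incubated overnight at 37 °C, 5% CO2, treated 48 h; untreated cells as negative control, etoposide as standard. Cells trypsinized, PBS-washed twice, pelleted at 1200 rpm, resuspended in 500 µl binding buffer with 5 µl each Annexin V-FITC and PI, 5–15 min at room temperature in dark, then flow cytometry.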

SW480 = assay: Cytotoxicity against human SW480 cells assessed as inhibition of cell proliferation after 48 hrs by MTT assay; format: functional, cell-based; details: SW480, 48 h
Procedure, shortened: (§2)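 Cells seeded at 8 × 10³ per well in complete medium, incubated overnight at 37°C, 5% CO2, then exposed to a range of compound concentrations (DMSO solutions; 0.1% DMSO negative control, etoposide positive control) for 48 h at 37°C. Viability by MTT, absorbance 570 nm. IC50 from dose-response curves, mean ± SE of at least three independent experiments.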

[3] = Antioxidant activity assessed as ferric ion reduction by measuring FeSO4 equivalents reducing Fe3+-TPTZ to Fe2+-TPTZ at 100 ug/ml after 25 mins by FRAP assay; format: functional
Procedure, shortened: (§3)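 FRAP reagent: 10 mM TPTZ in 40 mM HCl, 20 mM FeCl3·6H2O and 300 mM acetate buffer pH 3.6 (1:1:10). 20 µl sample (tested 5 to 100 µg/ml) mixed with 150 µl reagent, incubated 37°C for 25 min, absorbance at 593 nm. Values as µM FeSO4·7H2O equivalents from calibration curve; ascorbic acid as standard.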

MCF7 [4] = assay: Cell cycle arrest in human MCF7 cells assessed as accumulation at G1 phase at 7.5 ug/ml after 48 hrs by propidium iodide staining based flow cytometry (reference value: 68.58%); format: functional
MCF7 [5] = assay: Induction of apoptosis in human MCF7 cells assessed as necrotic cells at 7.5 ug/ml after 48 hrs by Annexin-V-FITC/propidium iodide staining based flow cytometry (reference value: 5.79%); format: functional; procedure, shortened: as §1
MCF7 [6] = assay: Cell cycle arrest in human MCF7 cells assessed as accumulation at G2 phase at 7.5 ug/ml after 48 hrs by propidium iodide staining based flow cytometry (reference value: 13.24%); format: functional
HepG2 = assay: Cytotoxicity against human HepG2 cells assessed as inhibition of cell proliferation after 48 hrs by MTT assay; format: functional, cell-based; details: HepG2, 48 h; procedure, shortened: as §2
MCF7 [7] = assay: Cell cycle arrest in human MCF7 cells assessed as accumulation at G2 phase at 11.2 ug/ml after 48 hrs by propidium iodide staining based flow cytometry (reference value: 13.24%); format: functional
MCF7 [8] = assay: Cytotoxicity against human MCF7 cells assessed as inhibition of cell proliferation after 48 hrs by MTT assay; format: functional, cell-based; details: MCF7, 48 h; procedure, shortened: as §2
[9] = Antioxidant activity assessed as ferric ion reduction by measuring FeSO4 equivalents reducing Fe3+-TPTZ to Fe2+-TPTZ at 5 ug/ml after 25 mins by FRAP assay; format: functional; procedure, shortened: as §3
MCF7 [10] = assay: Induction of apoptosis in human MCF7 cells assessed as live cells at 7.5 ug/ml after 48 hrs by Annexin-V-FITC/propidium iodide staining based flow cytometry (reference value: 70.5%); format: functional; procedure, shortened: as §1
MCF7 [11] = assay: Induction of apoptosis in human MCF7 cells assessed as necrotic cells at IC50 after 48 hrs by Annexin-V-FITC/propidium iodide staining based flow cytometry (reference value: 5.79%); format: functional; procedure, shortened: as §1
MCF7 [12] = assay: Induction of apoptosis in human MCF7 cells assessed as early apoptotic cells at 7.5 ug/ml after 48 hrs by Annexin-V-FITC/propidium iodide staining based flow cytometry (reference value: 8.16%); format: functional; procedure, shortened: as §1
MCF7 [13] = assay: Induction of apoptosis in human MCF7 cells after 48 hrs by Annexin-V-FITC/propidium iodide staining based flow cytometry; format: functional, cell-based; procedure, shortened: as §1
MCF7 [14] = assay: Induction of apoptosis in human MCF7 cells assessed as early apoptotic cells at IC50 after 48 hrs by Annexin-V-FITC/propidium iodide staining based flow cytometry (reference value: 8.16%); format: functional; procedure, shortened: as §1
MCF7 [15] = assay: Induction of apoptosis in human MCF7 cells assessed as live cells at 11.2 ug/ml after 48 hrs by Annexin-V-FITC/propidium iodide staining based flow cytometry (reference value: 70.5%); format: functional; procedure, shortened: as §1
[16] = Antioxidant activity assessed as ferric ion reduction by measuring FeSO4 equivalents reducing Fe3+-TPTZ to Fe2+-TPTZ at 20 ug/ml after 25 mins by FRAP assay; format: functional; procedure, shortened: as §3
[17] = Antioxidant activity assessed as ferric ion reduction by measuring FeSO4 equivalents reducing Fe3+-TPTZ to Fe2+-TPTZ at 80 ug/ml after 25 mins by FRAP assay; format: functional; procedure, shortened: as §3
MCF7 [18] = assay: Cell cycle arrest in human MCF7 cells assessed as accumulation at S phase at 11.2 ug/ml after 48 hrs by propidium iodide staining based flow cytometry (reference value: 26.04%); format: functional
[19] = Antioxidant activity assessed as ferric ion reduction by measuring FeSO4 equivalents reducing Fe3+-TPTZ to Fe2+-TPTZ at 10 ug/ml after 25 mins by FRAP assay; format: functional; procedure, shortened: as §3
[20] = Antioxidant activity assessed as ferric ion reduction by measuring FeSO4 equivalents reducing Fe3+-TPTZ to Fe2+-TPTZ at 40 ug/ml after 25 mins by FRAP assay; format: functional; procedure, shortened: as §3
MCF7 [21] = assay: Induction of apoptosis in human MCF7 cells assessed as late apoptotic cells at 11.2 ug/ml after 48 hrs by Annexin-V-FITC/propidium iodide staining based flow cytometry (reference value: 15.6%); format: functional; procedure, shortened: as §1
MCF7 [22] = assay: Induction of apoptosis in human MCF7 cells assessed as necrotic cells at 11.2 ug/ml after 48 hrs by Annexin-V-FITC/propidium iodide staining based flow cytometry (reference value: 5.79%); format: functional; procedure, shortened: as §1
MCF7 [23] = assay: Induction of apoptosis in human MCF7 cells assessed as live cells at IC50 after 48 hrs by Annexin-V-FITC/propidium iodide staining based flow cytometry (reference value: 70.5%); format: functional; procedure, shortened: as §1
MCF7 [24] = assay: Induction of apoptosis in human MCF7 cells assessed as early apoptotic cells at 11.2 ug/ml after 48 hrs by Annexin-V-FITC/propidium iodide staining based flow cytometry (reference value: 8.16%); format: functional; procedure, shortened: as §1
MCF7 [25] = assay: Cell cycle arrest in human MCF7 cells assessed as accumulation at S phase at 7.5 ug/ml after 48 hrs by propidium iodide staining based flow cytometry (reference value: 26.04%); format: functional
MCF7 [26] = assay: Induction of apoptosis in human MCF7 cells assessed as late apoptotic cells at IC50 after 48 hrs by Annexin-V-FITC/propidium iodide staining based flow cytometry (reference value: 15.6%); format: functional; procedure, shortened: as §1
[27] = Antioxidant activity assessed as DPPH radical scavenging activity incubated for 30 mins under dark condition by spectrophotometric method; format: functional
Procedure, shortened: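 Test compounds dissolved in DMSO; 20 µl sample mixed with 250 µl DPPH in methanol (working solution diluted from 0.5 mM methanolic stock to absorbance […] at 517 nm). Kept 30 min at room temperature in dark, absorbance read at 517 nm against compound-free control; ascorbic acid standard. Triplicates; % inhibition from control vs sample absorbance; IC50 reported.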

| IC50 [27] | Compound | IC50 (SW480) | Activity [3] | IC50 (HepG2) | IC50 (MCF7 [8]) | Activity [9] | Activity [16] | Activity [17] | Activity [19] | Activity [20] | further results |
| --- | --- | --- | --- | --- | --- | --- | --- | --- | --- | --- | --- |
| 23.9 mg/L (≈ 64 µM) | Nc1nc(N2CCSCC2)sc1C(=O)c1cc2ccccc2oc1=O | 13 mg/L (≈ 34.8 µM) | 564 µMequiv | 16.9 mg/L (≈ 45.3 µM) | 7.5 mg/L (≈ 20.1 µM) | 76.3 µMequiv | 148 µMequiv | 455 µMequiv | 86.3 µMequiv | 266 µMequiv | Activity (MCF7 [1]): 89.83%; Activity (MCF7 [2]): 19.2%; Activity (MCF7 [4]): 83.98%; Activity (MCF7 [5]): 24.2%; Activity (MCF7 [6]): 8.28%; Activity (MCF7 [7]): 6.44%; Activity (MCF7 [10]): 51.5%; Activity (MCF7 [11]): 18.3%; Activity (MCF7 [12]): 5.15%; Activity (MCF7 [13]): Dose-dependent effect; Activity (MCF7 [14]): 4.65%; Activity (MCF7 [15]): 39.2%; Activity (MCF7 [18]): 9.08%; Activity (MCF7 [21]): 41.7%; Activity (MCF7 [22]): 13.2%; Activity (MCF7 [23]): 54.1%; Activity (MCF7 [24]): 5.9%; Activity (MCF7 [25]): 16.79%; Activity (MCF7 [26]): 19.2% |
| – | COc1cc([C@@H]2c3cc4c(cc3[C@@H](O[C@@H]3O[C@@H]5CO[C@@H](C)O[C@H]5[C@H](O)[C@H]3O)[C@H]3COC(=O)[C@H]23)OCO4)cc(OC)c1O [ETOPOSIDE] | 7.7 mg/L (≈ 13.1 µM) | – | 6.2 mg/L (≈ 10.5 µM) | 3.1 mg/L (≈ 5.27 µM) | – | – | – | – | – | – |
| 31.7 mg/L (≈ 71 µM) | Nc1nc(N2CCN(Cc3ccccc3)CC2)sc1C(=O)c1cc2ccccc2oc1=O | 23.4 mg/L (≈ 52.4 µM) | 444 µMequiv | 32 mg/L (≈ 71.7 µM) | 11.6 mg/L (≈ 26 µM) | 88.5 µMequiv | 198 µMequiv | 229 µMequiv | 134 µMequiv | 226 µMequiv | – |
| 27.7 mg/L (≈ 61.2 µM) | Nc1nc(N2CCSCC2)sc1C(=O)c1cc2cc(Br)ccc2oc1=O | 44.5 mg/L (≈ 98.4 µM) | 171 µMequiv | 29.7 mg/L (≈ 65.7 µM) | 12.5 mg/L (≈ 27.6 µM) | 57 µMequiv | 78.5 µMequiv | 164 µMequiv | 70.5 µMequiv | 94.3 µMequiv | – |
| 25.8 mg/L (≈ 72.2 µM) | Nc1nc(N2CCOCC2)sc1C(=O)c1cc2ccccc2oc1=O | 20.5 mg/L (≈ 57.4 µM) | 605 µMequiv | 34.8 mg/L (≈ 97.4 µM) | 9.8 mg/L (≈ 27.4 µM) | 111 µMequiv | 205 µMequiv | 384 µMequiv | 142 µMequiv | 345 µMequiv | – |
| 34.6 mg/L (≈ 79.3 µM) | Nc1nc(N2CCOCC2)sc1C(=O)c1cc2cc(Br)ccc2oc1=O | 48.7 mg/L (≈ 112 µM) | 248 µMequiv | 19.3 mg/L (≈ 44.2 µM) | 14.6 mg/L (≈ 33.5 µM) | 76.5 µMequiv | 110 µMequiv | 212 µMequiv | 84.3 µMequiv | 162 µMequiv | – |
| 9.6 mg/L (≈ 54.5 µM) | O=C1O[C@H]([C@@H](O)CO)C(O)=C1O [ASCORBIC ACID] | – | 484 µMequiv | – | – | 74.9 µMequiv | 216 µMequiv | 397 µMequiv | 124 µMequiv | 310 µMequiv | – |
